Assay outcomes as filed in PubChem BioAssay.
UPR CHOP act: activators of apoptotic CHOP UPR arm, primary screen, cell-based, CHO-CHOP luciferase reporter, luminescence, uHTS; UPR activation; percent of tunicamycin response over DMSO baseline; activation, % at 10 µM; 0.34% of 330,000 active; AID 449763, 2010;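 active = at 10 µM dose, activation of 40% or more, normalized to positive control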;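 note: 100% = tunicamycin at 10 µg/mL and 0% = DMSO alone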
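System: CHO-CHOP luciferase reporter cell line; amount: 500 cells/well; buffer or medium: F12 medium containing 10% fetal bovine serum; incubation: 6 h compound exposure at 37 °C after overnight seeding; measured by: luciferase luminescence after 10 min with Steady-Glo reagent; evaluation: % reporter activation, DMSO baseline versus tunicamycin full activation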
XBP1 UPR activ: activators of adaptive XBP1 UPR arm, primary screen, cell-based, CHO-XBP1 luciferase reporter, luminescence, uHTS; IRE1-XBP1 UPR activation; percent of tunicamycin response, DMSO as zero; activation, % at 20 µM; 0.33% of 330,000 active;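 active = versus positive control, 20 µM dose yields 30% or more activation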;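 note: 100% = tunicamycin at 10 µg/mL and 0% = DMSO only wells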
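assay system = CHO-XBP1 luciferase reporter cells | amount = 1000 cells/well | buffer or medium = F12 plus 10% FBS | compound dosing = single point, 20 µM final compound, 1% DMSO | incubation = 16-18 h cell attachment at 37 °C, then 6 h compound exposure | detection = Steady-Glo luminescence read | controls = tunicamycin 10 µg/mL and vehicle-only wells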
CHOP inhibitor: inhibitors of CHOP promoter induction, primary screen, cell-based, unfolded protein response, luciferase reporter; CHO-K1 CHOP-promoter luciferase, tunicamycin-induced, 15-18 h; inhibition, % at 10 µM; 3.8% of 220,000 active; AID 2732, 2010;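 active = compounds that reduced the stress-induced luciferase reporter signal by more than about 70% of percent inhibition, limit read from the data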;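 note: 0% = tunicamycin plus vehicle and 100% = wells without tunicamycin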
Bfl-1 A1 inh: caspase 3/7 activation in MEF A1-2A-BIM cells, primary screen, A1 inhibitor project, cell-based, luminescence, HTS | Caspase-Glo 3/7 luminescence, 3 h; percent of clofoctol response, vehicle zero | caspase activation, % (no concentration beside the values) | 0.066% of 330,000 active;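 active = over half of replicate activation scores above 10%, or exactly half above 10 with the replicate mean above 10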
Numbers without * were called inactive; ? = inconclusive; · = no result given. Many of the other results were omitted from the sample, so hits are more common in it than they were.

SMILES	UPR CHOP act	XBP1 UPR activ	CHOP inhibitor	Bfl-1 A1 inh
O=C(NC(=S)NCc1ccccc1)C1CCCCC1	3	0	89*	1
COc1ccccc1C(=O)NC1CCN(C(=O)Nc2ccc(C)cc2)CC1	0	-2	·	0
CC1(C)CC(=O)C2=C(C1)OC(N)=C(C#N)C21C(=O)N2CCCc3cccc1c32 (stereo not given)	1	-2	41	-1
CCCSc1ccc([C@H]2N[C@@](CC(C)C)(C(=O)OC)[C@H]3C(=O)N(CC)C(=O)[C@@H]23)cc1	-1	-2	·	0
CCN(CC)S(=O)(=O)c1ccc2[nH]c(=O)c3ccccc3c2c1	-1	-5	·	1
CN1CCN(S(=O)(=O)c2cc([N+](=O)[O-])ccc2N/N=C/c2ccc(Cl)cc2)CC1	4	8	67	0
CCOc1ccc(-c2nnc(SCC(=O)Nc3cc(C)on3)o2)cc1	-5	-3	77*	-1
CCN(CC)S(=O)(=O)c1ccc(Cl)c(C(=O)Nc2ccc(Cl)cc2[N+](=O)[O-])c1	6	1	79*	0
CSc1ccc(S(=O)(=O)NCCOc2ccccc2C)cc1	0	-1	72*	1
CCOc1cc(/C=C2\C(=O)N(c3nc(-c4ccc(Br)cc4)cs3)N=C2c2ccccc2)ccc1O	642*	99*	-41	-1
CCCCC(=O)NC(c1cccs1)c1cc(Cl)c2cccnc2c1O (stereo not given)	-2	0	97*	0
CCC(C)n1c(=S)[nH]c2ccccc2c1=O (stereo not given)	-3	-1	14	1
Cc1ccc(OCCNC(=O)/C=C/c2ccc([N+](=O)[O-])cc2)cc1C	1	0	5	1
O=C(NNC(=O)c1cccc(S(=O)(=O)N2CCc3ccccc32)c1)c1ccccc1	·	·	73*	·
CC(=O)Nc1ccc(NC(=O)c2nc(S(=O)(=O)Cc3cccc(C)c3)ncc2Cl)cc1	-11	-11	·	1
COc1cc(OC)cc(-c2c(-c3cccs3)c3cc(-c4ccc(C(N)=O)cc4)ccc3n2C)c1	3	9	·	-2
CN=c1scc(-c2cccs2)n1/N=C/c1ccc(O)c(O)c1O	18	-6	-3	-6
Cc1nc(SCC(=O)N2CCN(c3ccccn3)CC2)c(C#N)c(C)c1C	-2	-1	·	0
CCN(Cc1ccncc1)Cc1nc(CC2CC2)no1	-1	1	6	1
COc1ccc(NC2=CC(c3ccc(F)cc3)N(c3ccc(OC)cc3)C2=O)cc1 (stereo not given)	4	1	82*	1
Cc1cccc(C(=O)Nc2ccccc2SCC(=O)Nc2ccc(C)c(Cl)c2)c1	0	-3	73*	1
Cc1ccc(Cl)cc1N1CCN(C(=O)c2cc3c(=O)[nH]c4ccccc4c3n2C)CC1	5	7	94*	0
Cc1ccc(NC(=O)c2nc[nH]c2C(=O)N2CCc3ccccc3C2)cc1	4	-4	·	1
CSC1=NCCN1C(=O)c1c(-c2ccccc2Cl)noc1C	3	-2	89*	1
O=C(Oc1ccc2ccccc2c1)c1cncc(Br)c1	1	-1	94*	0
SMILES	UPR CHOP act	XBP1 UPR activ	CHOP inhibitor	Bfl-1 A1 inh
COc1cccc(-c2nc(N3CCC(C)CC3)c3ccccc3n2)c1O	-2	0	59	?
C=CCOC(=O)C1=C(C)NC(SCC(=O)N(CC)CC)=C(C#N)C1c1ccco1 (stereo not given)	-3	1	·	-1
CCOC(=O)CCC(=O)Nc1ccc(S(=O)(=O)Nc2cc(OC)nc(OC)n2)cc1	-1	-5	·	1
Nc1nc(SCC(=O)N2CCCc3ccccc32)n[nH]1	0	0	·	1
COc1ccc(/C=N/Nc2cc(N3CCCC3)nc(N3CCCC3)n2)cc1	7	-1	31	0
CCOc1c(Br)ccc2c1sc1nc[nH]c(=O)c12	-1	2	93*	0
COc1cc(/C=N/NC(=O)c2cccc([N+](=O)[O-])c2)ccc1OCc1ccccc1	4	5	-5	0
O=C(N/N=C/c1cccnc1)c1ccc(NC(=O)C(c2ccccc2)c2ccccc2)cc1	-1	-3	78*	-1
CC1(C)O[C@@H]2[C@H](O1)[C@@H](COS(=O)(=O)O)O[C@H]2n1c(=S)[nH]c2c(=O)[nH]c(N)nc21	0	-2	·	0
Cc1nn(C(=O)c2ccco2)c(C)c1Sc1ccccc1	1	-6	93*	-1
